Measured values from ChEMBL document CHEMBL1914454, “Novel N-linked aminopiperidine inhibitors of bacterial topoisomerase type II: broad-spectrum antibacterial agents with reduced hERG activity” (J Med Chem, 2011).
Converted amounts (≈) assume the structure as drawn.

Key:
[1] = test system: Staphylococcus aureus; test: Antibacterial activity against methicillin-susceptible Staphylococcus aureus after 18 to 24 hrs by broth microdilution method; assay type: functional
In short: (§1)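 Broth microdilution following CLSI guidelines in Mueller Hinton broth. Compounds in DMSO, diluted to 2% DMSO final, 11 doubling dilutions from 64 to 0.06 μg/mL. Incubated at 35 °C for 18−24 h; growth read by absorbance at 620 nm.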

[2] = test system: Pseudomonas aeruginosa; test: Antibacterial activity against Pseudomonas aeruginosa PAO1 after 18 to 24 hrs by broth microdilution method; assay type: functional; in short: as §1
[3] = test system: Streptococcus pneumoniae; test: Antibacterial activity against penicillin-susceptible Streptococcus pneumoniae D39 after 18 to 24 hrs by broth microdilution method; assay type: functional
In short: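 CLSI broth microdilution in 2.2% (w/v) Mueller Hinton broth with 0.65% (v/v) lysed horse blood. Compounds diluted from DMSO to 2% DMSO final, 11 doubling dilutions from 64 to 0.06 μg/mL. Incubated at 35 °C for 18−24 h; read at 620 nm.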

[4] = Octanol-phosphate buffer partition coefficient, log D of the compound at pH 7.4 by LC/MS/UV analysis
[5] = Inhibition of Escherichia coli ATPase activity of topoisomerase 4 ParC/ParE subunit assessed as reduction in inorganic phosphate production after 24 hrs by ammonium molybdate/malachite-green based assay
In short: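 Each reaction contained 0.5 nM each of E. coli ParC and ParE, 0.16 mM ATP and 0.005 mg/mL sheared salmon sperm DNA in 20 mM Tris pH 8.0 with 50 mM ammonium acetate, 8.0 mM MgCl₂, 0.5 mM EDTA, 5 mM DTT, 2.5% glycerol and 0.005% Brij-35. Compound dilution series; 24 h at room temperature. Quenched with malachite green; absorbance read at 650 nm. IC50 is the mean of three replicate experiments.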

[6] = Fraction unbound in human plasma at 10 uM after 16 hrs by equilibrium dialysis
[7] = test system: Escherichia coli; test: Antibacterial activity against Escherichia coli W3110 after 18 to 24 hrs by broth microdilution method; assay type: functional; conditions: K-12 substr. W3110; in short: as §1
[8] = target: Voltage-gated inwardly rectifying potassium channel KCNH2 (Homo sapiens, UniProt Q12809); test: Inhibition of human ERG by ionworks HT assay
Sequence of Voltage-gated inwardly rectifying potassium channel KCNH2 (Q12809 whole entry): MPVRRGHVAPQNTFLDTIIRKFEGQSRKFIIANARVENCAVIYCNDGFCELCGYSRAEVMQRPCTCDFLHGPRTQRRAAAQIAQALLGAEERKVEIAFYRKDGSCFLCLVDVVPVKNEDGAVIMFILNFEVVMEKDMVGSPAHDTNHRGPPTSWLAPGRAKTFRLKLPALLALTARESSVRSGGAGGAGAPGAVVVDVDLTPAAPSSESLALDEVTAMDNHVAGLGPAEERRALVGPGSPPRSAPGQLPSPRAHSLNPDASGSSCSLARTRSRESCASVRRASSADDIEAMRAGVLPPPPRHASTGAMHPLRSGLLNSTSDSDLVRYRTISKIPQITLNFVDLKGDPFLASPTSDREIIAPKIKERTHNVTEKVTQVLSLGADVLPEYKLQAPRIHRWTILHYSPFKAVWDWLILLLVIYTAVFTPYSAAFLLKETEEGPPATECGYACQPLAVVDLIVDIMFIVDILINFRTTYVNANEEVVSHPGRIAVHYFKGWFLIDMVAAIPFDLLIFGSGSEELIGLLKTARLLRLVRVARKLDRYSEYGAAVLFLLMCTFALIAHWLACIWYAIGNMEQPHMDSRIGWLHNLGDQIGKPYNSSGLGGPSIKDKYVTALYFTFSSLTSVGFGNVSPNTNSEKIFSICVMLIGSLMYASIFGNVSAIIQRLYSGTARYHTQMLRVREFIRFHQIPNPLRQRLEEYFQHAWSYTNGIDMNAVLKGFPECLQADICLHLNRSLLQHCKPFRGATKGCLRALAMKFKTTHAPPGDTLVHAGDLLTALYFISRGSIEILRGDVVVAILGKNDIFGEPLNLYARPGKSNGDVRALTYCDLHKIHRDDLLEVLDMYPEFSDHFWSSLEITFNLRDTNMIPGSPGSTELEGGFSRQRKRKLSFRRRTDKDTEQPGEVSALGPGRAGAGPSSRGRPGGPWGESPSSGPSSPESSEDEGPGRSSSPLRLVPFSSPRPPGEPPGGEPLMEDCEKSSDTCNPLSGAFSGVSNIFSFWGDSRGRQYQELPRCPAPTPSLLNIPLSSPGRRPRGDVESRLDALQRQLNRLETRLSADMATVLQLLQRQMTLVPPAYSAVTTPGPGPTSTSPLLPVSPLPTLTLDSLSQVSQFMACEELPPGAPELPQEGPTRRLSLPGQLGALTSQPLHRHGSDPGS

[9] = Volume of distribution in Beagle dog at 3 mg/kg, iv; assay type: ADME, organism-based, Canis lupus familiaris; design: dose 3 mg/kg, route intravenous; conditions: in vivo
In short: (§2)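 Plasma was sampled from 0 to 24 h and drug measured by LC–MS/MS. Parameters came from noncompartmental analysis.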

[10] = AUC in Wistar Han rat at 3 mg/kg, iv; assay type: ADME, organism-based; design: dose 3 mg/kg, route intravenous; conditions: plasma
In short: (§3)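 Groups of three Wistar Han rats got a 3 mg/kg iv bolus via a cannulated jugular vein. Serial whole-blood samples were taken at time intervals, and compound in plasma was quantified by LC–MS/MS. Parameters were estimated by a noncompartmental model.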

[11] = AUC in Beagle dog at 3 mg/kg, iv; assay type: ADME, organism-based, Canis lupus familiaris; design: dose 3 mg/kg, route intravenous; conditions: plasma; in short: as §2
[12] = Clearance in Beagle dog at 3 mg/kg, iv; assay type: ADME, organism-based, Canis lupus familiaris; design: dose 3 mg/kg, route intravenous; conditions: in vivo; in short: as §2
[13] = Half life in Wistar Han rat at 3 mg/kg, iv; assay type: ADME, organism-based; design: dose 3 mg/kg, route intravenous; conditions: in vivo; in short: as §3
[14] = Half life in Beagle dog at 3 mg/kg, iv; assay type: ADME, organism-based, Canis lupus familiaris; design: dose 3 mg/kg, route intravenous; conditions: in vivo; in short: as §2
[15] = Clearance in Wistar Han rat at 3 mg/kg, iv; assay type: ADME, organism-based; design: dose 3 mg/kg, route intravenous; conditions: in vivo; in short: as §3
[16] = Volume of distribution in Wistar Han rat at 3 mg/kg, iv; assay type: ADME, organism-based; design: dose 3 mg/kg, route intravenous; conditions: in vivo; in short: as §3
[17] = Oral bioavailability in Beagle dog at 10 mg/kg; assay type: ADME, organism-based, Canis lupus familiaris; conditions: in vivo; in short: as §2

| Compound | MIC [1] [µg/mL] | MIC [2] [µg/mL] | MIC [3] [µg/mL] | logD ([4]; octanol/phosphate buffer) | IC50 [5] [nM] | fraction unbound at 16 h, 10 µM [6] | MIC [7] [µg/mL] | IC50 [8] [nM] | logD ([4]; octanol/water) | Vd [9] [L/kg] | AUC [10] [ng·h/mL] | AUC [11] [ng·h/mL] | clearance [12] [mL/min/kg] | half-life [13] [h] | half-life [14] [h] | clearance [15] [mL/min/kg] | Vd [16] [L/kg] | bioavailability [17] [%] |
| --- | --- | --- | --- | --- | --- | --- | --- | --- | --- | --- | --- | --- | --- | --- | --- | --- | --- | --- |
| COc1ccc2ncc(F)c(CCN3CCC(NCc4ccc5c(n4)NC(=O)CO5)CC3)c2n1 | 0.02 (≈ 0.0429 µM) | 1 (≈ 2.14 µM) | 0.03 (≈ 0.0643 µM) | 1.78 | 0.6 | 0.06 | 0.06 (≈ 0.129 µM) | – | – | – | – | – | – | – | – | – | – | – |
| COc1ccc2ncc(=O)n(CCN3CCC(NCc4cc5c(cn4)OCCO5)CC3)c2n1 | 0.02 (≈ 0.0442 µM) | 4 (≈ 8.84 µM) | 0.03 (≈ 0.0663 µM) | 0.83 | 1.5 | 0.47 | 0.25 (≈ 0.552 µM) | – | – | – | – | – | – | – | – | – | – | – |
| COc1cc2c(ccc(=O)n2CCN2CCC(NCc3cc4c(cn3)OCCO4)CC2)cn1 | 1 (≈ 2.21 µM) | > 8 | 1 (≈ 2.21 µM) | 0.68 | 28 | 0.17 | 8 (≈ 17.7 µM) | – | – | – | – | – | – | – | – | – | – | – |
| COc1ccc2ccc(=O)n(CCN3CCC(NCc4cc5c(cn4)OCCO5)CC3)c2n1 | 0.02 (≈ 0.0443 µM) | > 8 | 0.05 (≈ 0.111 µM) | 1.16 | 2 | 0.31 | 0.5 (≈ 1.11 µM) | 40000 | – | – | – | – | – | – | – | – | – | – |
| COc1ncc2ccc(=O)n(CCN3CCC(NCc4cc5c(cn4)OCCO5)CC3)c2n1 | 0.13 (≈ 0.287 µM) | > 8 | 0.25 (≈ 0.552 µM) | 0.2 | 13 | 0.27 | 2 (≈ 4.42 µM) | 206000 | – | – | – | – | – | – | – | – | – | – |
| COc1ccc2c(c1)N(CCN1CCC(NCc3ccc4c(n3)NC(=O)CO4)CC1)C(=O)OC2 | 1 (≈ 2.14 µM) | 4 (≈ 8.56 µM) | 0.5 (≈ 1.07 µM) | 0.5 | 4.4 | 0.26 | 0.5 (≈ 1.07 µM) | 42000 | – | – | – | – | – | – | – | – | – | – |
| COc1ccc2c(c1)N(CCN1CCC(NCc3ccc4c(n3)NC(=O)CO4)CC1)C(=O)CO2 | 0.13 (≈ 0.278 µM) | 4 (≈ 8.56 µM) | 0.5 (≈ 1.07 µM) | 0.87 | 5 | 0.11 | 0.25 (≈ 0.535 µM) | – | – | – | – | – | – | – | – | – | – | – |
| O=C1COc2ccccc2N1CCN1CCC(NCc2cc3c(cn2)OCCO3)CC1 | 2 (≈ 4.71 µM) | > 8 | 4 (≈ 9.42 µM) | 1.04 | 100 | 0.26 | 8 (≈ 18.8 µM) | – | – | – | – | – | – | – | – | – | – | – |
| COc1ccc2c(C)nc(=O)n(CCN3CCC(NCc4cc5c(cn4)OCCO5)CC3)c2c1 | 2 (≈ 4.3 µM) | > 8 | 1 (≈ 2.15 µM) | – | 82 | – | > 8 | > 33000 | 0.29 | – | – | – | – | – | – | – | – | – |
| COc1ccc2c(c1)N(CCN1CCC(NCc3cc4c(cn3)OCCO4)CC1)C(=O)CS2 | 8 (≈ 17 µM) | > 8 | > 8 | – | – | 0.09 | > 8 | – | – | – | – | – | – | – | – | – | – | – |
| COc1ccc2nnc(=O)n(CCN3CCC(NCc4ccc5c(n4)NC(=O)CO5)CC3)c2c1 | > 8 | 8 (≈ 17.2 µM) | 8 (≈ 17.2 µM) | – | 26 | – | 2 (≈ 4.3 µM) | – | – | – | – | – | – | – | – | – | – | – |
| COc1ccc2ncc(F)c(CCN3CCC(NCc4cc5c(cn4)OCCO5)CC3)c2n1 | < 0.01 | 4 (≈ 8.82 µM) | < 0.07 | 1.46 | 1.3 | 0.17 | 0.13 (≈ 0.287 µM) | – | – | – | – | – | – | – | – | – | – | – |
| N#Cc1ccc2c(c1)N(CCN1CCC(NCc3ccc4c(n3)NC(=O)CO4)CC1)C(=O)CO2 | 0.13 (≈ 0.281 µM) | 2 (≈ 4.32 µM) | 0.5 (≈ 1.08 µM) | 0.24 | 3.2 | – | 0.25 (≈ 0.541 µM) | – | – | 61 | 640 | 3090 | 7.8 | 5.8 | 166 | 66 | 23 | 64 |
| COc1ccc2c(c1)N(CCN1CCC(NCc3cc4c(cn3)OCCO4)CC1)C(=O)CO2 | 0.13 (≈ 0.286 µM) | > 8 | 0.25 (≈ 0.55 µM) | 1.24 | – | 0.18 | 1 (≈ 2.2 µM) | 13000 | – | – | – | – | – | – | – | – | – | – |
| COc1ccc2c(c1)N(CCN1CCC(NCc3ccc4c(n3)NC(=O)CO4)CC1)C(=O)CC2 | > 8 | > 8 | > 8 | 0.66 | 780 | 0.04 | > 8 | 29000 | – | – | – | – | – | – | – | – | – | – |
| COc1ccc2c(C)cc(=O)n(CCN3CCC(NCc4cc5c(cn4)OCCO5)CC3)c2c1 | 0.02 (≈ 0.0431 µM) | > 8 | 0.03 (≈ 0.0646 µM) | 1.72 | – | – | 0.5 (≈ 1.08 µM) | 23000 | – | – | – | – | – | – | – | – | – | – |
| O=C1COc2ccc(CNC3CCN(CCN4C(=O)COc5ccc(F)cc54)CC3)nc2N1 | 0.25 (≈ 0.549 µM) | 3 (≈ 6.59 µM) | 0.5 (≈ 1.1 µM) | 0.9 | – | 0.17 | 0.25 (≈ 0.549 µM) | – | – | – | – | – | – | – | – | – | – | – |
| COc1ncc2ncc(=O)n(CCN3CCC(NCc4cc5c(cn4)OCCO5)CC3)c2n1 | 0.25 (≈ 0.551 µM) | > 8 | 0.25 (≈ 0.551 µM) | 0.14 | 28 | 0.96 | 2 (≈ 4.41 µM) | 81000 | – | – | – | – | – | – | – | – | – | – |
| COc1ccc2ccc(=O)n(CCN3CCC(NCc4cc5c(cn4)OCCO5)CC3)c2c1 | 0.03 (≈ 0.0666 µM) | > 8 | 0.06 (≈ 0.133 µM) | 1.32 | 22 | 0.31 | 1.5 (≈ 3.33 µM) | 34000 | – | – | – | – | – | – | – | – | – | – |
